Measured values of several laboratories.
Each line is one published result; the experiments were not run side by side.
CNR2: Cannabinoid receptor 2 (CNR2, Homo sapiens, UniProt P34972)
MMP2: 72 kDa type IV collagenase (MMP2, Homo sapiens, UniProt P08253)
SETD7: Histone-lysine N-methyltransferase SETD7 (SETD7, Homo sapiens, UniProt Q8WTS6)
SLC22A2: Solute carrier family 22 member 2 (SLC22A2, Homo sapiens, UniProt O15244)
Akr1b1: Aldo-keto reductase family 1 member B1 (Akr1b1, Rattus norvegicus, UniProt P07943)
HDAC10: Polyamine deacetylase HDAC10 (HDAC10, Homo sapiens, UniProt Q969S8)
ADRB2: Beta-2 adrenergic receptor (ADRB2, Homo sapiens, UniProt P07550)
Trpc6: Short transient receptor potential channel 6 (Trpc6, Mus musculus, UniProt Q61143)
P2RY6: P2Y purinoceptor 6 (P2RY6, Homo sapiens, UniProt Q15077)
CSNK1A1: Casein kinase I isoform alpha (CSNK1A1, Homo sapiens, UniProt P48729)

SMILES	target	test	test system	conditions	IC50 [µM]
CCCN(CCCCOCCOCCOCCOCC(=O)N[C@H](C(=O)N1C[C@H](O)C[C@H]1C(=O)NCc1ccc(-c2scnc2C)cc1)C(C)(C)C)C[C@@H](C)NC(=O)c1ccc(-c2noc(C(F)(F)F)n2)cc1	Histone deacetylase 7 (HDAC7, Homo sapiens, UniProt Q8WUI4)	enzyme activity, inhibitor, fluorescence			0.13
Cc1c(C(=O)Nc2ccc(C(F)(F)F)cn2)nc(-c2ccc(Cl)cc2Cl)n1-c1ccc(OS(=O)(=O)CCC(F)(F)F)cc1	CNR2	GTPγS binding, antagonist		cell membranes	0.133
Cc1noc(-c2cc3cc(-c4nc(C(=O)NCc5ccccc5)[nH]c4C)ccc3[nH]2)n1	MMP2	enzyme activity, inhibitor			> 20
C=CC(C)(C)c1cc(/C=C/C(=O)c2ccc(O)cc2)c(OC)cc1O	SETD7	enzyme activity, inhibitor			> 333
CC(C)c1nc(CN(C)C(=O)N[C@@H](CCN2CCOCC2)C(=O)N[C@H](CC[C@H](Cc2ccccc2)NC(=O)OCc2cncs2)Cc2ccccc2)cs1	SLC22A2	transporter uptake, inhibitor	MDCK-II		33
COc1ccc2nc(/N=C3/NC(=O)C(=Cc4ccc(Cl)cc4)S3)sc2c1	Akr1b1	enzyme activity, inhibitor, absorbance		pH 6.2	3.99
Cc1noc(-c2cc3cc(-c4nc(C(=O)NCc5ccccn5)[nH]c4C)ccc3[nH]2)n1	MMP2	enzyme activity, inhibitor			> 20
NC(=O)c1ccc[n+]([C@@H]2O[C@H](COP(=O)([O-])OP(=O)(O)OC[C@H]3O[C@@H](n4cnc5c(N)ncnc54)[C@H](O)[C@@H]3O)[C@@H](O)[C@H]2O)c1	Protein mono-ADP-ribosyltransferase PARP6 (PARP6, Homo sapiens, UniProt Q2NL67)	enzyme activity, inhibitor			87
Cc1noc(-c2cc3cc(-c4nc(C(N)=O)[nH]c4C)ccc3[nH]2)n1	MMP2	enzyme activity, inhibitor			> 20
CCCC[C@H](NC(=O)[C@H](C)c1c(C)[nH]c2ccc(O)cc12)c1ncc(-c2cc3ccccc3nc2OC)[nH]1	HDAC10	enzyme activity, inhibitor			0.43
CN1C2CCCC1CC(NC(=O)c1nn(C)c3ccccc13)C2 (stereo not drawn)	ADRB2	ligand displacement, radioligand		cell membranes	42.1
Cc1c(C(=O)NN2CCCCC2)nc(-c2ccc(Cl)cc2Cl)n1-c1ccc(OS(=O)(=O)CCC(C)(C)C)cc1	CNR2	GTPγS binding, antagonist		cell membranes	1.36
COc1cccc2sc(N(CCN(C)C)C(=O)c3ccc(Cl)s3)nc12	Trpc6	calcium signal, fluorescence			139
Cn1c(=O)c([N+](=O)[O-])c(Cl)c2ccccc21	Adenylate cyclase type 8 (Homo sapiens, UniProt P40145)	cAMP, inhibitor			1.6
COc1ccc2nc(N(CCN3CCCC3)C(=O)c3ccc(Cl)s3)sc2c1	Trpc6	calcium signal, fluorescence			33
Cc1c(C(=O)NN2CCCCC2)nc(-c2ccc(Cl)cc2Cl)n1-c1ccc(OS(=O)(=O)CCCC(F)(F)F)cc1	CNR2	GTPγS binding, antagonist		cell membranes	0.32
CC(C)(C)OC(=O)NCC#Cc1ccc2c(c1)C=C([N+](=O)[O-])C(C(F)(F)F)O2 (stereo not drawn)	P2RY6	calcium signal, antagonist			~1
O=C(O)C(=O)CC(=O)c1cccc(N(Cc2ccccc2)Cc2ccccc2)c1	Dual specificity protein phosphatase 3 (DUSP3, Homo sapiens, UniProt P51452)	enzyme activity, inhibitor, absorbance		pH 7	113
CC[C@@H](C(=O)Nc1ccc(C(N)=O)c(F)c1)n1cc(OC)c(-c2cc(Cl)ccc2-n2cc(C(F)(F)F)nn2)cc1=O	Coagulation factor X (F10, Homo sapiens, UniProt P00742)	enzyme activity, inhibitor			1.7
CN1[C@@H]2CC[C@H]1C[C@@H](OC(=O)c1c[nH]c3ccccc13)C2	ADRB2	ligand displacement, radioligand		cell membranes	37.7
O=C(c1ccc(-c2cccc(C(F)(F)F)c2)o1)N1CCN2CCC1CC2	Neuronal acetylcholine receptor subunit alpha-7 (CHRNA7, Homo sapiens, UniProt P36544)	ion current, two-electrode voltage clamp		oocytes	1.2
COc1c(OCC2CCCC2)cc2c(c1C=O)CC(O)OC2=O (stereo not drawn)	Receptor-type tyrosine-protein phosphatase S (PTPRS, Homo sapiens, UniProt Q13332)	enzyme activity, inhibitor, absorbance			0.6 to 0.7
O=C(OCc1ccccc1)c1ccc(O)cc1	SETD7	enzyme activity, inhibitor			> 333
CCNC(=O)c1nc(-c2ccc3[nH]c(-c4nc(C)no4)cc3c2)c(C)[nH]1	MMP2	enzyme activity, inhibitor			> 20

SMILES	target	test	test system	conditions	IC50 [µM]
CCCC[C@H](NC(=O)C1CN(C)C1)c1ncc(-c2cc3ccccc3nc2OC)[nH]1	HDAC10	enzyme activity, inhibitor			0.075
COc1ccc2nc(N(CCN(C)C)C(=O)c3ccc(Cl)s3)sc2c1	Trpc6	calcium signal, fluorescence			61.1
Cn1nc(C(=O)NCc2ccc(C(=O)O)cc2)cc1-c1ccc2[nH]c(-c3cncnc3)cc2c1	MMP2	enzyme activity, inhibitor			> 20
COc1cccc2sc(N(CCN3CCCC3)C(=O)c3ccc(Cl)s3)nc12	Trpc6	calcium signal, fluorescence			63.9
Cc1noc(-c2cc3cc(-c4nc(C(=O)NCC5CCOCC5)[nH]c4C)ccc3[nH]2)n1	MMP2	enzyme activity, inhibitor			> 20
COc1ccc2nc(/N=C3/NC(=O)C(=Cc4ccc(O)cc4)S3)sc2c1	Akr1b1	enzyme activity, inhibitor, absorbance		pH 6.2	1.3
Cc1noc(-c2cc3cc(-c4cc(C(=O)NCc5ccc(C(=O)O)cc5)nn4C)ccc3[nH]2)n1	MMP2	enzyme activity, inhibitor			> 20
CCN(CC)CCNC(=O)c1cc(Cl)c(N)cc1OC	ADRB2	ligand displacement, radioligand		cell membranes	67.4
Cc1ccc(NC(=O)c2nc(-c3ccc(Cl)cc3Cl)n(-c3ccc(OS(=O)(=O)CCC(F)(F)F)cc3)c2C)nc1	CNR2	GTPγS binding, antagonist		cell membranes	0.4
O=S(=O)(Nc1ccc2cccc(O)c2n1)c1ccc(-c2ccccc2)cc1	MMP2	enzyme activity, inhibitor, fluorescence			48
O=C(CCCCCCNC(=O)c1cnc(N(c2ccccc2)c2ccccc2Cl)nc1)NO	HDAC10	enzyme activity, inhibitor, fluorescence			2.52
COc1ccc2nc(/N=C3/NC(=O)C(=Cc4ccc(O)c(OC)c4)S3)sc2c1	Akr1b1	enzyme activity, inhibitor, absorbance		pH 6.2	0.83
Cc1c(C(=O)N[C@@H]2CCCC[C@@H]2O)nc(-c2ccc(Cl)cc2Cl)n1-c1ccc(OS(=O)(=O)CCC(F)(F)F)cc1 (single isomer, unassigned)	CNR2	GTPγS binding, antagonist		cell membranes	0.44
CCN1CCCC1CNC(=O)c1cc(S(=O)(=O)CC)c(N)cc1OC (stereo not drawn)	ADRB2	ligand displacement, radioligand		cell membranes	105
CN(C(=O)n1cnc(-c2ccc[n+]([O-])c2)c1)C1CCCCC1	SLC22A2	transporter uptake, inhibitor	MDCK-II		> 33.3
CN1CCN(c2ccc(Nc3ncc4cc(C#N)c(=O)n(C5CCCC5)c4n3)cc2)CC1	CSNK1A1	enzyme activity, inhibitor			> 10
O=[N+]([O-])C1=Cc2cc(C#Cc3ccc(F)cc3)ccc2OC1C(F)(F)F (stereo not drawn)	P2RY6	calcium signal, antagonist, fluorescence			4.4
Cc1csc(COCC(=O)C23CC4CC(CC(C4)C2)C3)n1	11-beta-hydroxysteroid dehydrogenase 1 (HSD11B1, Homo sapiens, UniProt P28845)	enzyme activity in cells, inhibitor			0.071
CC(=O)N[C@H]1CC(=O)NCCCC[C@@H](C(=O)N[C@@H](CCCNC(=N)N)C(=O)c2nc3ccc(C(=O)N[C@H](C(N)=O)C(C)C)cc3s2)NC(=O)[C@H](CC(C)C)NC1=O	Serine protease hepsin (HPN, Homo sapiens, UniProt P05981)	enzyme activity, inhibitor, fluorescence		with preincubation	0.0054
NCC1OC(c2ccccc2)Cc2c1ccc(O)c2O (stereo not drawn)	ADRB2	ligand displacement, radioligand		cell membranes	84.7
CCC1(c2ccc(C)cc2)C(=O)N(C(=O)OC(C)C)N1C(=O)OC(C)C (stereo not drawn)	Protein phosphatase methylesterase 1 (Mus musculus, UniProt Q8BVQ5)	enzyme activity, inhibitor			1.3
O=C(O)CSc1nnc(Br)n1-c1ccc(C2CC2)c2ccccc12	SLC22A2	transporter uptake, inhibitor	MDCK-II	5 min	> 300
CC(C)(C)n1nc(-c2cnc3cc(OC4CC4)ccc3c2)c(C(N)=O)c1N	CSNK1A1	cell-free assay, inhibitor			2.91
COc1cc(O)c(CC=C(C)C)c2c1C(=O)CC(c1ccc(O)cc1)O2 (stereo not drawn)	Cytochrome P450 1B1 (CYP1B1, Homo sapiens, UniProt Q16678)	enzyme activity, inhibitor, fluorescence		15 min, pH 7.4	0.48
